According to ChEMBL document CHEMBL4261538, “Synthesis and molecular docking studies of xanthone attached amino acids as potential antimicrobial and anti-inflammatory agents” (Medchemcomm, 2017):
Converted amounts (≈) assume the structure as drawn.

Tests used:
Staphylococcus aureus [1] = test: Antibacterial activity against Staphylococcus aureus at 100 ug/ml incubated for 24 hrs by agar well diffusion method; type: functional; details: read-out: DIZ
Summary of the method: (§1)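 Bacteria grown in nutrient broth at 37 °C for 24 h, then subcultured at room temperature. Compounds dissolved in DMSO at 5 mg mL⁻¹ and 5–20 µL added to 6 mm wells, giving 25, 50, 75, 100 µg per well. Gentamicin was the positive control and DMSO the negative control. Plates held at 37 °C for 24 h, then inhibition zone diameter (mm) measured. Values are means of three determinations.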

Fusarium oxysporum [2] = test: Antifungal activity against Fusarium oxysporum at 100 ug/ml incubated for 48 hrs by agar well diffusion method; type: functional; details: read-out: DIZ
Summary of the method: (§2)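 Compounds dissolved in DMSO at 5 mg mL⁻¹ and 5–20 µL added to 6 mm wells, giving 25, 50, 75, 100 µg per well. Bavistin was the positive control and DMSO the negative control. Plates incubated at 28 °C for 48 h, then inhibition zone diameter (mm) measured. Values are means of three determinations.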

Aspergillus niger [3] = test: Antifungal activity against Aspergillus niger at 50 ug/ml incubated for 48 hrs by agar well diffusion method; type: functional; details: read-out: DIZ; summary of the method: as §2
Fusarium oxysporum [4] = test: Antifungal activity against Fusarium oxysporum at 25 ug/ml incubated for 48 hrs by agar well diffusion method; type: functional; details: read-out: DIZ; summary of the method: as §2
Candida albicans [5] = test: Antifungal activity against Candida albicans at 25 ug/ml incubated for 48 hrs by agar well diffusion method; type: functional; details: read-out: DIZ; summary of the method: as §2
Bacillus subtilis [6] = test: Antibacterial activity against Bacillus subtilis at 100 ug/ml incubated for 24 hrs by agar well diffusion method; type: functional; details: read-out: DIZ; summary of the method: as §1
Fusarium oxysporum [7] = test: Antifungal activity against Fusarium oxysporum at 50 ug/ml incubated for 48 hrs by agar well diffusion method; type: functional; details: read-out: DIZ; summary of the method: as §2
Staphylococcus aureus [8] = test: Antibacterial activity against Staphylococcus aureus incubated for 24 hrs by microdilution method; type: functional
Bacillus subtilis [9] = test: Antibacterial activity against Bacillus subtilis at 75 ug/ml incubated for 24 hrs by agar well diffusion method; type: functional; details: read-out: DIZ; summary of the method: as §1
Candida albicans [10] = test: Antifungal activity against Candida albicans at 75 ug/ml incubated for 48 hrs by agar well diffusion method; type: functional; details: read-out: DIZ; summary of the method: as §2
Staphylococcus aureus [11] = test: Antibacterial activity against Staphylococcus aureus at 50 ug/ml incubated for 24 hrs by agar well diffusion method; type: functional; details: read-out: DIZ; summary of the method: as §1
Candida albicans [12] = test: Antifungal activity against Candida albicans incubated for 48 to 72 hrs by microdilution method; type: functional
Summary of the method: (§3)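 Sabouraud agar plates inoculated with fungal suspension at 10⁵ CFU mL⁻¹ plus serially diluted compounds and bavistin reference, both in DMSO. Incubated at 25 °C for 48–72 h. MIC is the lowest concentration completely inhibiting growth. Values are means of three determinations.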

Klebsiella pneumoniae [13] = test: Antibacterial activity against Klebsiella pneumoniae at 25 ug/ml incubated for 24 hrs by agar well diffusion method; type: functional; details: read-out: DIZ; summary of the method: as §1
Klebsiella pneumoniae [14] = test: Antibacterial activity against Klebsiella pneumoniae at 50 ug/ml incubated for 24 hrs by agar well diffusion method; type: functional; details: read-out: DIZ; summary of the method: as §1
Aspergillus niger [15] = test: Antifungal activity against Aspergillus niger at 75 ug/ml incubated for 48 hrs by agar well diffusion method; type: functional; details: read-out: DIZ; summary of the method: as §2
Escherichia coli [16] = test: Antibacterial activity against Escherichia coli at 25 ug/ml incubated for 24 hrs by agar well diffusion method; type: functional; details: read-out: DIZ; summary of the method: as §1
Erythrocyte = test: Anti-inflammatory activity in human RBC assessed as inhibition of hypotonic solution-induced hemolysis after 10 mins by spectrophotometric method; type: functional, cell-based
Summary of the method: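 Human blood (heparinized) washed with 0.9% saline, packed cells made into a 40% v/v stock in isotonic phosphate buffer (154 mM NaCl, 10 mM sodium phosphate, pH 7.4). Stock RBC mixed with hypotonic buffer (50 mM NaCl, 10 mM phosphate, pH 7.4) plus sample at 20–100 µg mL⁻¹.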

Fusarium oxysporum [17] = test: Antifungal activity against Fusarium oxysporum at 75 ug/ml incubated for 48 hrs by agar well diffusion method; type: functional; details: read-out: DIZ; summary of the method: as §2
Escherichia coli [18] = test: Antibacterial activity against Escherichia coli at 50 ug/ml incubated for 24 hrs by agar well diffusion method; type: functional; details: read-out: DIZ; summary of the method: as §1
Klebsiella pneumoniae [19] = test: Antibacterial activity against Klebsiella pneumoniae at 100 ug/ml incubated for 24 hrs by agar well diffusion method; type: functional; details: read-out: DIZ; summary of the method: as §1
Bacillus subtilis [20] = test: Antibacterial activity against Bacillus subtilis at 50 ug/ml incubated for 24 hrs by agar well diffusion method; type: functional; details: read-out: DIZ; summary of the method: as §1
Aspergillus niger [21] = test: Antifungal activity against Aspergillus niger at 25 ug/ml incubated for 48 hrs by agar well diffusion method; type: functional; details: read-out: DIZ; summary of the method: as §2
Bacillus subtilis [22] = test: Antibacterial activity against Bacillus subtilis at 25 ug/ml incubated for 24 hrs by agar well diffusion method; type: functional; details: read-out: DIZ; summary of the method: as §1
Staphylococcus aureus [23] = test: Induction of cell membrane damage in Staphylococcus aureus assessed as cell content leakage at MIC by spectrophotometric method; type: functional, organism-based; details: TDE = time-dependent effect
Summary of the method: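 Log-phase S. aureus inoculated into 0.1% sterile peptone water, with an untreated control, and held at 37 °C for 0, 30, 60 and 120 min. 1 mL of broth centrifuged and supernatant OD read at 260 nm to measure released DNA. Run in triplicate, repeated three times.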

Bacillus subtilis [24] = test: Antibacterial activity against Bacillus subtilis incubated for 24 hrs by microdilution method; type: functional
Candida albicans [25] = test: Antifungal activity against Candida albicans at 50 ug/ml incubated for 48 hrs by agar well diffusion method; type: functional; details: read-out: DIZ; summary of the method: as §2
Staphylococcus aureus [26] = test: Antibacterial activity against Staphylococcus aureus at 75 ug/ml incubated for 24 hrs by agar well diffusion method; type: functional; details: read-out: DIZ; summary of the method: as §1
Escherichia coli [27] = test: Antibacterial activity against Escherichia coli at 75 ug/ml incubated for 24 hrs by agar well diffusion method; type: functional; details: read-out: DIZ; summary of the method: as §1
Staphylococcus aureus [28] = test: Antibacterial activity against Staphylococcus aureus at 25 ug/ml incubated for 24 hrs by agar well diffusion method; type: functional; details: read-out: DIZ; summary of the method: as §1
Escherichia coli [29] = test: Antibacterial activity against Escherichia coli incubated for 24 hrs by microdilution method; type: functional
Aspergillus niger [30] = test: Antifungal activity against Aspergillus niger at 100 ug/ml incubated for 48 hrs by agar well diffusion method; type: functional; details: read-out: DIZ; summary of the method: as §2
Escherichia coli [31] = test: Antibacterial activity against Escherichia coli at 100 ug/ml incubated for 24 hrs by agar well diffusion method; type: functional; details: read-out: DIZ; summary of the method: as §1
Fusarium oxysporum [32] = test: Antifungal activity against Fusarium oxysporum incubated for 48 to 72 hrs by microdilution method; type: functional; summary of the method: as §3
Aspergillus niger [33] = test: Antifungal activity against Aspergillus niger incubated for 48 to 72 hrs by microdilution method; type: functional; summary of the method: as §3
Klebsiella pneumoniae [34] = test: Antibacterial activity against Klebsiella pneumoniae at 75 ug/ml incubated for 24 hrs by agar well diffusion method; type: functional; details: read-out: DIZ; summary of the method: as §1
Klebsiella pneumoniae [35] = test: Antibacterial activity against Klebsiella pneumoniae incubated for 24 hrs by microdilution method; type: functional
Candida albicans [36] = test: Antifungal activity against Candida albicans at 100 ug/ml incubated for 48 hrs by agar well diffusion method; type: functional; details: read-out: DIZ; summary of the method: as §2

| SMILES | zone of inhibition at 100 µg/mL (Staphylococcus aureus [1]) [mm] | zone of inhibition at 100 µg/mL (Fusarium oxysporum [2]) [mm] | zone of inhibition at 50 µg/mL (Aspergillus niger [3]) [mm] | zone of inhibition at 25 µg/mL (Fusarium oxysporum [4]) [mm] | zone of inhibition at 25 µg/mL (Candida albicans [5]) [mm] | zone of inhibition at 100 µg/mL (Bacillus subtilis [6]) [mm] | zone of inhibition at 50 µg/mL (Fusarium oxysporum [7]) [mm] | MIC (Staphylococcus aureus [8]) [µg/mL] | zone of inhibition at 75 µg/mL (Bacillus subtilis [9]) [mm] | zone of inhibition at 75 µg/mL (Candida albicans [10]) [mm] | zone of inhibition at 50 µg/mL (Staphylococcus aureus [11]) [mm] | MIC (Candida albicans [12]) [µg/mL] | zone of inhibition at 25 µg/mL (Klebsiella pneumoniae [13]) [mm] | zone of inhibition at 50 µg/mL (Klebsiella pneumoniae [14]) [mm] | zone of inhibition at 75 µg/mL (Aspergillus niger [15]) [mm] | zone of inhibition at 25 µg/mL (Escherichia coli [16]) [mm] | IC50 (Erythrocyte) [µg/mL] | zone of inhibition at 75 µg/mL (Fusarium oxysporum [17]) [mm] | zone of inhibition at 50 µg/mL (Escherichia coli [18]) [mm] | zone of inhibition at 100 µg/mL (Klebsiella pneumoniae [19]) [mm] | also measured |
| --- | --- | --- | --- | --- | --- | --- | --- | --- | --- | --- | --- | --- | --- | --- | --- | --- | --- | --- | --- | --- | --- |
| Cl.N[C@@H](Cc1c[nH]c2ccccc12)C(=O)Oc1ccc2c(=O)c3ccccc3oc2c1 | 42 | 42 | 31 | 25 | 26 | 43 | 32 | 16 | 36 | 39 | 31 | 20 | 23 | 30 | 40 | 26 | 26 | 37 | 31 | 44 | zone of inhibition at 50 µg/mL (Bacillus subtilis [20]): 32 mm; zone of inhibition at 25 µg/mL (Aspergillus niger [21]): 28 mm; zone of inhibition at 25 µg/mL (Bacillus subtilis [22]): 26 mm; Activity (Staphylococcus aureus [23]): Tde; MIC (Bacillus subtilis [24]): 16 µg/mL; zone of inhibition at 50 µg/mL (Candida albicans [25]): 33 mm; zone of inhibition at 75 µg/mL (Staphylococcus aureus [26]): 37 mm; zone of inhibition at 75 µg/mL (Escherichia coli [27]): 38 mm; zone of inhibition at 25 µg/mL (Staphylococcus aureus [28]): 24 mm; MIC (Escherichia coli [29]): 15 µg/mL; zone of inhibition at 100 µg/mL (Aspergillus niger [30]): 46 mm; zone of inhibition at 100 µg/mL (Escherichia coli [31]): 43 mm; MIC (Fusarium oxysporum [32]): 20 µg/mL; MIC (Aspergillus niger [33]): 21 µg/mL; zone of inhibition at 75 µg/mL (Klebsiella pneumoniae [34]): 37 mm; MIC (Klebsiella pneumoniae [35]): 22 µg/mL; zone of inhibition at 100 µg/mL (Candida albicans [36]): 44 mm |
| CC(C)(C)OC(=O)N1CCC[C@H]1C(=O)Oc1ccc2c(=O)c3ccccc3oc2c1 | 33 | 35 | 24 | 20 | 16 | 35 | 24 | 27 (≈ 65.9 µM) | 31 | 27 | 24 | 24 (≈ 58.6 µM) | 13 | 21 | 30 | 17 | 34 (≈ 83 µM) | 29 | 26 | 32 | zone of inhibition at 50 µg/mL (Bacillus subtilis [20]): 24 mm; zone of inhibition at 25 µg/mL (Aspergillus niger [21]): 17 mm; zone of inhibition at 25 µg/mL (Bacillus subtilis [22]): 15 mm; Activity (Staphylococcus aureus [23]): Tde; MIC (Bacillus subtilis [24]): 26 µg/mL (≈ 63.5 µM); zone of inhibition at 50 µg/mL (Candida albicans [25]): 22 mm; zone of inhibition at 75 µg/mL (Staphylococcus aureus [26]): 29 mm; zone of inhibition at 75 µg/mL (Escherichia coli [27]): 31 mm; zone of inhibition at 25 µg/mL (Staphylococcus aureus [28]): 17 mm; MIC (Escherichia coli [29]): 25 µg/mL (≈ 61.1 µM); zone of inhibition at 100 µg/mL (Aspergillus niger [30]): 33 mm; zone of inhibition at 100 µg/mL (Escherichia coli [31]): 36 mm; MIC (Fusarium oxysporum [32]): 25 µg/mL (≈ 61.1 µM); MIC (Aspergillus niger [33]): 29 µg/mL (≈ 70.8 µM); zone of inhibition at 75 µg/mL (Klebsiella pneumoniae [34]): 27 mm; MIC (Klebsiella pneumoniae [35]): 24 µg/mL (≈ 58.6 µM); zone of inhibition at 100 µg/mL (Candida albicans [36]): 34 mm |
